Measurements as given in ChEMBL document CHEMBL3352771, “3-Cyano-3-aza-β-amino Acid Derivatives as Inhibitors of Human Cysteine Cathepsins” (ACS Med Chem Lett, 2014).

Key:
Procathepsin L = Procathepsin L (Homo sapiens, UniProt P07711); assay: Inhibition of human cathepsin L using Z-Phe-Arg-pNA chromogenic substrate fluorogenic substrate incubated for 30 mins
How it was run: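 Duplicate measurements at five inhibitor concentrations. IC50 from nonlinear regression of steady-state rates, v_s = v0/(1+[I]/IC50). Ki obtained as IC50/(1+[S]/Km).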

Cathepsin S [1] = target: T1, Cathepsin S (Homo sapiens, UniProt P25774); assay: Inhibition of human cathepsin S using Z-Phe-Arg-AMC fluorogenic substrate fluorogenic substrate incubated for 60 mins
How it was run: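 Z-Phe-Arg-AMC substrate at 40 μM final (0.74 × Km), monitored over 60 min. Duplicate runs at five inhibitor concentrations. Steady-state rates fitted by nonlinear regression, v_s = v0/(1+[I]/IC50). Ki converted using IC50/(1+[S]/Km).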
Target sequence in this assay (P25774 whole entry): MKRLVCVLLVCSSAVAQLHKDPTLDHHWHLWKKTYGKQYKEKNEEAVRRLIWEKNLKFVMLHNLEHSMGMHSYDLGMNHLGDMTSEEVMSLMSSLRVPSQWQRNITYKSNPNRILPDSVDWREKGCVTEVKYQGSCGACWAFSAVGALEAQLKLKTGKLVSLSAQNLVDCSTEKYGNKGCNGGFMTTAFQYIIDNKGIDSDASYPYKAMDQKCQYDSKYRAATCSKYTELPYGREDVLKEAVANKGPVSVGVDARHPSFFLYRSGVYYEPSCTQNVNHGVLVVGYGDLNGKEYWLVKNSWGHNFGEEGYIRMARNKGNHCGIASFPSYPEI

[2] = target: Cathepsin K (Homo sapiens) (UniProt P43235); assay: Inhibition of human cathepsin K assessed as second order rate constant using Z-Leu-Arg-AMC fluorogenic substrate incubated for 60 mins
Cathepsin S [3] = target: T1, Cathepsin S; assay: Inhibition of human cathepsin S assessed as second order rate constant using Z-Phe-Arg-AMC fluorogenic substrate incubated for 60 mins
Target sequence in this assay (P25774 115-331 limits assumed): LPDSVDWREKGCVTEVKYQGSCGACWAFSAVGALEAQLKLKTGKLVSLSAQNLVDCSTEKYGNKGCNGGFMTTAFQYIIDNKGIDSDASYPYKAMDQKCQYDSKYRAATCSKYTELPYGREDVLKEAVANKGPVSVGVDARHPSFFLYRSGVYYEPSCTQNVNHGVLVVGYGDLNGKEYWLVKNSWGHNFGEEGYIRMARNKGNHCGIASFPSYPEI

Cathepsin B = Cathepsin B (Homo sapiens, UniProt P07858); assay: Inhibition of human cathepsin B using Z-Arg-Arg-pNA chromogenic substrate fluorogenic substrate incubated for 30 mins
How it was run: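 Chromogenic readout with Z-Arg-Arg-pNA at 500 μM final (0.45 × Km), followed over 30 min. Duplicate runs at five inhibitor concentrations. IC50 obtained by nonlinear regression of steady-state rates, v_s = v0/(1+[I]/IC50). Ki derived as IC50/(1+[S]/Km).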

Cathepsin S [4] = target: T1, Cathepsin S; assay: Inhibition of human cathepsin S assessed half life for enzyme-inhibitor complex using Z-Phe-Arg-AMC fluorogenic substrate fluorogenic substrate incubated for 60 mins
How it was run: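 Complex half-lives calculated from koff values for cathepsin K and cathepsin S. Progress curves used fluorescence emission at 440 nm with excitation at 360 nm. First-order rate constants kobs plotted against inhibitor concentration.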
Target sequence in this assay (P25774 115-331 limits assumed): as above

Sequence of Cathepsin K (Homo sapiens) (P43235 whole entry, looked up): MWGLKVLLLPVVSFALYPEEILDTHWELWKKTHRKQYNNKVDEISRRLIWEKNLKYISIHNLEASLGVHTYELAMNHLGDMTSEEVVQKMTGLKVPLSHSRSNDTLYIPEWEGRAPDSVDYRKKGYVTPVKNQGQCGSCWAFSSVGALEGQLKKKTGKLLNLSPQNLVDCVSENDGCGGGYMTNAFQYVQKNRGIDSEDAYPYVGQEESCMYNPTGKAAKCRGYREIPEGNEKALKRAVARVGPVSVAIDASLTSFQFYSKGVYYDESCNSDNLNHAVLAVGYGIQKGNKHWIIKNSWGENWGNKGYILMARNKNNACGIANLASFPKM
Sequence of Procathepsin L (P07711 whole entry): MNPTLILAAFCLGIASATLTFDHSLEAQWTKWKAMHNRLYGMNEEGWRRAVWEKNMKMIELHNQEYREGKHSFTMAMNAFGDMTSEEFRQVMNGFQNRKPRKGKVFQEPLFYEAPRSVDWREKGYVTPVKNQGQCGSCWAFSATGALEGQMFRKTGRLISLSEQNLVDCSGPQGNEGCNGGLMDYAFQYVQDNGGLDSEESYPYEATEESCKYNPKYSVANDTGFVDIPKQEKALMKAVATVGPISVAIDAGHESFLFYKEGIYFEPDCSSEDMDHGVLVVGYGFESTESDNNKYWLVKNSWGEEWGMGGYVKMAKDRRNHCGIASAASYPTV

Compound | Ki (Procathepsin L) [nM] | Ki (Cathepsin S [1]) [nM] | K [2] [×10³ /M/s] | K (Cathepsin S [3]) [×10³ /M/s] | Ki (Cathepsin B) [nM] | T1/2 (Cathepsin S [4]) [min]
CN(C(=O)OC(C)(C)C)N(C#N)CC(=O)N1CCOCC1 | 1690 | 793 | 4.05 | 0.461 | 194 | 
CCCN1CCN(c2ccc(C(=O)NC3(C(=O)NCC#N)CCCCC3)cc2)CC1 [BALICATIB] | 3260 | 30100 |  |  | 3800 | 

The next molecules have a lower Ki (Procathepsin L) than those just listed; values first:

Ki (Procathepsin L) [nM] | Ki (Cathepsin S [1]) [nM] | K [2] [×10³ /M/s] | K (Cathepsin S [3]) [×10³ /M/s] | Ki (Cathepsin B) [nM] | T1/2 (Cathepsin S [4]) [min] | Compound
573 | 0.777 | 19000 | 757 | 3.56 | 10 | CC(C)(C)OC(=O)NN(C#N)CC(=O)N1CCOCC1
228 | 0.176 | 28900 | 1590 | 0.459 |  | CN(Cc1ccccc1)C(=O)CN(C#N)NC(=O)OC(C)(C)C
185 | 0.13 | 52900 | 2580 | 0.406 |  | CC(C)(C)OC(=O)NN(C#N)CC(=O)N(Cc1ccccc1)Cc1ccccc1
